# GSTO1 counter – blocks human GSTO1 in RBBP9 counter-screen; P78417; recombinant GSTO1, activity-based probe fluorescence polarization; inhibition, % at 5.96 µM; hit rate 1.1% among 300,000; AID 1974;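 active = inhibition above the campaign mean inhibition plus 3 SD, cut at about 35% in these data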;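 also: 0% = GSTO1-1 with DMSO and 100% = wells lacking GSTO1-1 enzyme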
# Fh CTSL1 inh – counter-screen for PFM18AAP inhibitors: inhibitors of F. hepatica cathepsin L1. recombinant F. hepatica cathepsin L1, Z-Leu-Arg-MCA fluorescence. inhibition, % at 5.96 µM. hit rate 0.49% among 300,000. AID 1906;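 active = inhibition above the mean of all tested compounds plus 3 SD, set per screening campaign, cut at about 17% in these data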;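 also: 0% = plate median of test compound wells and 100% = 1 µM Z-Phe-Ala-diazomethylketone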
# UCH37 inh – inhibitors of human deubiquitinating enzyme UCH37 | hit rate 0.33% among 330,000 | inhibition, % (test concentration not listed) | purified proteasome/UCH37, Ub-AMC cleavage fluorescence;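 active = mean inhibition over replicate wells above about 20%, limit read from the data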;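 also: 0% = compound-free wells with enzyme and 100% = wells lacking proteasome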
#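 Reagent: Ub-AMC substrate; assay system: Proteasome-associated human UCH37 deubiquitinase; controls: no-proteasome and no-compound wells; read-out: % inhibition of Ub-AMC cleavage fluorescence; timing: 30 min preincubation with enzyme, 25 min cleavage at room temperature; signal: AMC fluorescence from Ub-AMC cleavage, excitation 355 nm, emission 460 nm; buffer or medium: Tris-HCl pH 7.4 plus ovalbumin, ATP-MgCl2, DTT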
# Apaf1 inhib – human Apaf-1 inhibition; O14727; reconstituted apoptosome caspase-3 activity, DEVD-Rh110 fluorescence; inhibition, % at 20 µM; hit rate 0.71% among 330,000; AID 489030; active = inhibition of at least 40% at 20 µM;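 also: plate controls were DMSO wells for no effect and DEVD-CHO caspase inhibitor wells for full effect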
#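 System: Apoptosome proteins | Medium: Hepes pH 7.5 with detergent and BSA | Also added: Cytochrome c trigger plus (Z-DEVD)2-Rh110 caspase-3 substrate | Incubation: 30 min compound preincubation, 50 min activation, room temperature | Detection: Rhodamine 110 fluorescence at Ex 480/Em 540 nm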
# PP5 inh – PP5 (human) phosphatase inhibition; P53041; purified PP5c, OMFP substrate fluorescence; inhibition, % at 6.7 µM; hit rate 0.18% among 320,000;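 active = inhibition above the campaign's mean inhibition across all tested compounds plus 3 SD, cut at about 9.5% in these data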;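 also: 0% = DMSO only and 100% = 100 µM cantharidin control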
# Target sequence (P53041 whole entry, looked up): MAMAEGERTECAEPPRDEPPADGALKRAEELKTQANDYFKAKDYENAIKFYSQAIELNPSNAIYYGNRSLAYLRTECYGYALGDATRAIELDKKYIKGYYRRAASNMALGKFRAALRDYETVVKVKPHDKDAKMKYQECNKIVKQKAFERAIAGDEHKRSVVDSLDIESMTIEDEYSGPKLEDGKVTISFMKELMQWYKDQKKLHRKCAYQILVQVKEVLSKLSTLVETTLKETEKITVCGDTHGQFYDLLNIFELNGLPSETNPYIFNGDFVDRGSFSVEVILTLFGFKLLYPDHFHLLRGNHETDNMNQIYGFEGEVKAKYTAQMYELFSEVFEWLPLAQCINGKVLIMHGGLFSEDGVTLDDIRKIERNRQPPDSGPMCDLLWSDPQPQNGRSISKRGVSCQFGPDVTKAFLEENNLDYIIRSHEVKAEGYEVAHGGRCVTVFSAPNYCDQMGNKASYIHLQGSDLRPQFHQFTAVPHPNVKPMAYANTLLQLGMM
# PAD4 FP inh – blocks human protein arginine deiminase 4; AID 485272; recombinant PAD4, RCA probe fluorescence polarization; hit rate 0.41% among 330,000; Q9UM07; inhibition, % at 6.36 µM;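 active = percent inhibition above a cutoff equal to the mean of all tested compounds plus 3 SD, cut at about 15% in these data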;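 also: 0% = PAD4 with RCA probe and DMSO and 100% = probe without PAD4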
# Apaf-1 inh conf2 – Apaf-1 inhibition, single-dose confirmed. reconstituted apoptosome, caspase-3 DEVD-Rh110 fluorescence. inhibition, % at 20 µM. hit rate 25% among 1,800. shares compounds with Apaf1 inhib;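 active = mean inhibition of at least 40% at 20 µM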;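 also: plate controls were DMSO wells for no effect and DEVD-CHO caspase inhibitor control wells for full effect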
# Rh110 quench – counter-screen for Apaf-1 inhibitors: fluorescence interference; AID 504615; shares compounds with Apaf1 inhib; activation (fluorescence interference), % at 20 µM; Rh110 fluorescence interference, quenched caspase reaction; 1,800 tested, under 10 active;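 active = signal rise of 40% or more at 20 µM, treated as a fluorescence artifact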
# Apaf1 inh interf – shows fluorescence interference in the Apaf-1 inhibitor assay format. shares compounds with Apaf1 inhib. fluorescence interference counterscreen, Apaf-1 assay format. IC50, µM. 460 tested, under 10 active; call rule not given here
# * = called active by the depositor; i = inactive; / = no result shown. A selection: hits, their analogues and other compounds. The true share with any hit is near 2%.
SMILES,GSTO1 counter,Fh CTSL1 inh,UCH37 inh,Apaf1 inhib,PP5 inh,PAD4 FP inh,Apaf-1 inh conf2,Rh110 quench,others
COc1ccccc1-c1oc2ccccc2c1C#CC1(O)CCCCC1,/,/,-9,21,/,-6,/,/,
CC1CCCC(NC(=O)COC(=O)c2ccccc2[N+](=O)[O-])C1C (configuration not stated),-2,4,2,5,3,-3,/,/,
O=C1c2ccccc2C(=O)C1c1ccccn1,0,2,9,-5,4,1,/,/,
CCOC(=O)c1c(NC(=O)COC(=O)c2cnc(C)cn2)sc(C(=O)N(C)C)c1C,-3,4,1,-1,-2,0,/,/,
CC1(C)CC(=O)C=C(NCC(=O)O)C1,0,0,2,-8,1,2,/,/,
C=CCSc1nc2ccsc2c(=O)n1-c1ccccc1,-4,0,-1,6,-1,-7,/,/,
C(=NNCc1ccccc1)c1ccc2ncccc2c1,/,/,8,/,/,/,/,/,
O=C(Nc1ccc(OC(F)F)c(Cl)c1)[C@@H]1CCCN1C(=O)c1cccs1,-3,-3,2,92*,0,2,11,6,
Cc1[nH]n(-c2ccc([N+](=O)[O-])cc2)c(=O)c1/C=N/N1CCOCC1,7,0,/,44*,1,-6,0,-2,
Cn1c(C(=O)NCCN2CCCCCC2)cc2c(=O)n(C)c3ccccc3c21,9,-2,-6,43*,-1,-1,19,8,
CC1=NN(c2ccc(S(=O)(=O)O)cc2Cl)C(=O)C1,13,2,6,66*,0,-17,19,-3,
Cc1ccc(N(CC(=O)N/N=C/c2ccc(OC3CSC3)cc2)S(=O)(=O)c2ccccc2)c(C)c1,-3,-1,/,63*,2,3,18,0,
Cc1cc(C)nc(-n2nc(C)cc2NC(=O)CN2CCc3ccccc3C2)n1,9,1,6,54*,1,-1,15,-2,
COc1cc2sc3ccc(-c4ccc(N(C)C)nc4)cc3c(=O)c2cc1OC,20,9,2,44*,-11,11,37,5,
CCN1CCN(c2cc(N3CCN(C(=O)c4ccco4)CC3)c3c4c(onc24)-c2ccccc2C3=O)CC1,32,-3,/,42*,4,13,29,7,
O=C1c2ccccc2-c2onc3ccc(Oc4ccccc4)c1c23,6,6,5,22,1,-43,/,/,
COc1ccc(/C=C2/C(=O)N(c3ccccc3)N=C2C)cc1OC,/,/,/,96*,/,/,13,6,
CCOc1ccccc1N1CSC2=C(C#N)C(c3c(OC)ccc4ccccc34)CC(=O)N2C1 (configuration not stated),15,3,/,41*,0,-12,22,4,
C/C=N/NC(=O)c1cc(Br)ccc1O,-5,0,/,57*,-1,-7,3,9,
Cc1ccc(CNc2ccc(O)cc2)cc1,/,/,-8,94*,/,/,11,7,
CCOc1ccc(-n2nc3ccc(N)cc3n2)cc1,/,/,i,84*,/,/,24,2,
CCn1c2ccccc2c2c3ncc4cccn4c3ccc21,-7,8,i,62*,2,-14,19,6,
Cc1c(C=NNC(=O)COc2ccccc2[N+](=O)[O-])c2ccccc2n1C,/,/,0,/,/,/,/,/,
CN1CCC[C@H]1CCNC(=O)c1c(-c2ccsc2)sc2ccccc12,/,/,2,7,/,-5,/,/,
COc1cc([N+](=O)[O-])cc(/C=N/NC(=O)C(C)Nc2cccc3ccccc23)c1O (configuration not stated),-4,-2,/,93*,2,-7,21,0,
SMILES,GSTO1 counter,Fh CTSL1 inh,UCH37 inh,Apaf1 inhib,PP5 inh,PAD4 FP inh,Apaf-1 inh conf2,Rh110 quench,others
COc1ccc(-c2ccc3sc4ccccc4c(=O)c3c2)cn1,7,-2,4,16,1,0,/,/,
C=CCn1c(SCC(=O)NCCc2ccccc2)nnc1C1CC1,6,13,4,42*,-1,5,31,7,
O=[N+]([O-])c1ccc(NN=Cc2ccc(OCc3cccc4ccccc34)cc2)nc1,/,/,4,/,/,/,/,/,
COc1ccc(CN2CCC(C(=O)Nc3ccc(Oc4cccnc4)cc3)CC2)cc1,1,1,2,58*,0,2,17,16,
Cc1ccc(C(=O)Nc2ccccn2)cc1S(=O)(=O)N1CCOCC1,3,-1,-2,43*,-3,-2,33,3,
CC(C)(C)c1ccc(C(=O)NN=C2C3CN4CCN(C3)CC2(c2ccccc2)C4)cc1,/,/,-1,/,/,/,/,/,
O=C(NN=Cc1cc([N+](=O)[O-])ccc1N1CCCCCC1)c1ccccn1,/,/,3,/,/,/,/,/,
Cc1ccc(-c2nn3c(-c4ccco4)nnc3c3ccccc23)cc1S(=O)(=O)NCC1CCCO1 (configuration not stated),1,2,-45,66*,2,-5,83*,7,Apaf1 inh interf=>100
COc1ccccc1N(CC(=O)NN=Cc1ccc(SC)cc1)S(C)(=O)=O,/,/,-10,/,/,/,/,/,
C#CCOCCOCCOCCNc1nc(N2CCN(C(=O)CCCCCCCCCCNC(=O)Cn3cc(CCCCCN)nn3)CC2)nc(N2CCN(C(=O)CCCCCCCCCCNC(=O)Cn3cc(CCCCCN)nn3)CC2)n1,1,10,/,65*,0,1,51*,7,Apaf1 inh interf=>100
O=c1cc(N=Cc2coc3cc(Br)ccc3c2=O)[nH]c(=S)[nH]1,/,/,12,/,/,/,/,/,
COc1ccc(NC(=O)CSc2nc3c(c(-c4cccs4)c2C#N)CN(C)CC3)cc1OC,14,4,6,67*,3,2,9,4,
Cc1ccc(C=NNC(=O)CSc2nc3ccccc3c(=O)n2-c2ccccc2C)s1,/,/,6,/,/,/,/,/,
